Data: ChEMBL document CHEMBL1138352, “On the intractability of estrogen-related receptor alpha as a target for activation by small molecules” (J Med Chem, 2007)
Activity calls are given as the source filed them. No cut-off for these calls is given here.

Columns and labels:
[1] = target: T1, Steroid hormone receptor ERR1 (Homo sapiens) (UniProt P11474); experiment: Effect on interaction between ERRalpha ligand binding domain and RIP140 at 30 uM by FRET assay
T1 sequence (whole entry): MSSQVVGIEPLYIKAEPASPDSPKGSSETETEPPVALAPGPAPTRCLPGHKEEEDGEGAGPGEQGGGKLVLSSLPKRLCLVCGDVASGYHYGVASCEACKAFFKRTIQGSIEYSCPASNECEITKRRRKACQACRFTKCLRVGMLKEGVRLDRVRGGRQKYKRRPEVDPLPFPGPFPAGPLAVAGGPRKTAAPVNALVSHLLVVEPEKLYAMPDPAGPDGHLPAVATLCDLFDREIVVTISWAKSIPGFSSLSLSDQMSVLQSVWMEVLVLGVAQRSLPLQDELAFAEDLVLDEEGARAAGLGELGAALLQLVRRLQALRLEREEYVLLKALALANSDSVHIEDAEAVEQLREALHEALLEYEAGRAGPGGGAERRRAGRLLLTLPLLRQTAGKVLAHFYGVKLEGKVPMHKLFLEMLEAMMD

[2] = target: T2, Estrogen-related receptor gamma (Homo sapiens) (UniProt P62508); experiment: Effect on interaction between ERRgamma ligand binding domain and RIP140 by FRET assay
T2 sequence (whole entry): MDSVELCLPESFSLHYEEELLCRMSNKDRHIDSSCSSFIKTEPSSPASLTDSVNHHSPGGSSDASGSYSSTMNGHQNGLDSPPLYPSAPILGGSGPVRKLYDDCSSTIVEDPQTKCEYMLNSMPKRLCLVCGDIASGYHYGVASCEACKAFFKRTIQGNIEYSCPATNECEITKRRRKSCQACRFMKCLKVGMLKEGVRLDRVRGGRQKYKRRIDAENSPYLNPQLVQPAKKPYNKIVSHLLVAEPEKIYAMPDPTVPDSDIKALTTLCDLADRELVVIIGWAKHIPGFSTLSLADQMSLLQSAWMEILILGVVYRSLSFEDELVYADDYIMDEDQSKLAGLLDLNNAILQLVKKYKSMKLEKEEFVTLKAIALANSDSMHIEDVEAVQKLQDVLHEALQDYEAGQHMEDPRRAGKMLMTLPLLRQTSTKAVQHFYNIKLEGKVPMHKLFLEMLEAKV

[3] = target: T1, Steroid hormone receptor ERR1 (Homo sapiens); experiment: Activity at human ERRalpha expressed in HeLa cells assessed as estrogen response element activation at 50 uM after 24 ro 30 hrs by luciferase reporter gene assay; assay type: cell-based
Procedure, shortened: (§1)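 HeLa cells were co-transfected with an expression vector for human ERRα (wild type, or the F272A point mutant for line 1) and a luciferase reporter driven by a triple repeat of an estrogen response element. Luciferase activity in compound-exposed cells was compared with vehicle-treated cells.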

[4] = system: HeLa; experiment: Activity at human ERRalpha F272A mutant expressed in HeLa cells assessed as estrogen response element activation after 24 to 30 hrs by luciferase reporter gene assay; assay type: cell-based; procedure, shortened: as §1
[5] = system: HeLa; experiment: Activity at human ERRalpha F272A mutant expressed in HeLa cells assessed as estrogen response element activation at 10 uM after 24 to 30 hrs by luciferase reporter gene assay; assay type: cell-based
Procedure, shortened: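 HeLa cells transiently co-transfected with an expression vector for human ERRα (F272A point mutant) and a luciferase reporter carrying a triple repeat of the estrogen response element. Cells were exposed to compound, and luciferase activity was read relative to vehicle-treated cells.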

Activity [1]	Activity [2]	Activity [3]	SMILES	Activity [4]	Activity [5]
inactive	inactive	inactive	CC(C)/C=N/NC(=O)c1ccc(O)cc1		
inactive	inactive	inactive	NC(=O)c1ccc(O)cc1		
inactive	inactive	inactive	CCC(C)C(C)/C=N/NC(=O)c1ccc(O)cc1 (configuration not stated)		
inactive	inactive	inactive	CNC(=O)c1ccc(O)cc1		
inactive	inactive	inactive	C=C(/C=N/NC(=O)c1ccc(O)cc1)CC		
inactive	inactive	inactive	C=CCC/C=N/NC(=O)c1ccc(O)cc1		
inactive	inactive	inactive	CCC(C)/C=N/NC(=O)c1ccc(O)cc1 (configuration not stated)		
			CC(C)c1ccc(/C=N/NC(=O)c2ccc(O)cc2)cc1	inactive	
inactive	inactive	inactive	CCCCC/C=N/NC(=O)c1ccc(O)cc1		
inactive	inactive	inactive	CCCNC(=O)c1ccc(O)cc1		
inactive	inactive	inactive	CC(C)CCNC(=O)c1ccc(O)cc1		
inactive	inactive	inactive	CC(C)(C)CNC(=O)c1ccc(O)cc1		
inactive	inactive	inactive	C=C(C)CNC(=O)c1ccc(O)cc1		
			CN(C)CCc1c[nH]c2ccc(-c3cccc4ccccc34)cc12		inactive
inactive	inactive	inactive	CC(C)NC(=O)c1ccc(O)cc1		
inactive	inactive	inactive	CC(C)CNC(=O)c1ccc(O)cc1		inactive
inactive	inactive	inactive	CCNC(=O)c1ccc(O)cc1		
inactive	inactive	inactive	CCCCCNC(=O)c1ccc(O)cc1		
inactive	inactive	inactive	CCCCNC(=O)c1ccc(O)cc1		
inactive	inactive	inactive	CC/C=N/NC(=O)c1ccc(O)cc1		
